The source made the active and inactive calls. The calls are words filed in the database; no cut-off is given here. Residues, ends and D or L forms follow the SMILES beside them. *: point of attachment. Cbz = O=C(OCc1ccccc1)*; CH2F = FC*
Tests used:
SF-188 [1] = experiment: Cell viability in human SF188 cells in presence of Z-VAD-FMK; assay type: functional
SF-188 [2] = experiment: Cell viability in human SF188 cells; assay type: functional
How it was run: (§1)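 SF188 cells were seeded at 2.5 × 10^5/mL 24 h before use. For the inhibitor arm, cells were pretreated for 2 h with various concentrations of Z-VAD-FMK, then 43.4 µM compound was added. Viability was read by MTT assay 8 h after compound addition.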

SF-188 [3] = experiment: Cell viability of human SF188 cells in presence of tBHQ, Z-VAD-FMK; assay type: functional
SF-188 [4] = experiment: Induction of autophagy in human SF188 cells by MDC staining at 43.4 uM after 4 hrs; assay type: functional, cell-based
How it was run: (§2)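 SF188 and U87MG cells were treated with 43.4 or 108.4 µM compound for 4 h. Autophagic vacuoles were then visualized by monodansylcadaverine (MDC) staining.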

U-87 MG [5] = experiment: Induction of autophagy in human U87MG cells by MDC staining at 43.4 uM after 4 hrs; assay type: functional, cell-based; settings: U-87MG ATCC; how it was run: as §2
U-87MG ATCC [6] = experiment: Reduction of Akt phosphorylation in human U87MG cells after 7 hrs; assay type: cell-based
SF-188 [7] = experiment: Reduction of Akt phosphorylation in human SF188 cells after 5 hrs; assay type: cell-based
SF-188 [8] = experiment: Induction of autophagy in human SF188 cells by MDC staining at 108.4 uM after 4 hrs; assay type: functional, cell-based; how it was run: as §2
U-87 MG [9] = experiment: Induction of autophagy in human U87MG cells by MDC staining at 108.4 uM after 4 hrs; assay type: functional, cell-based; settings: U-87MG ATCC; how it was run: as §2
Caspase-3 (Homo sapiens) = biological target: T1, Caspase-3 (Homo sapiens) (UniProt P42574); experiment: Activation of caspase 3 in human SF188 cells at 108.4 uM; assay type: cell-based; settings: SF-188
T1 sequence (whole entry): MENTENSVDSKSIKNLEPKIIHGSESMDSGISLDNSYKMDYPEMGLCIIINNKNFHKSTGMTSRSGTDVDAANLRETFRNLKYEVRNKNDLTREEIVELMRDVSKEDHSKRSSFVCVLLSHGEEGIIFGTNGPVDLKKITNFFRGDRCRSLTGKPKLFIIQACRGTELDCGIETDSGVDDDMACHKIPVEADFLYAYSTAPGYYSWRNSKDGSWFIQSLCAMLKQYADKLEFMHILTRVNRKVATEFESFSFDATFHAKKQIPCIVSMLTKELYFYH
How it was run: (§3)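 Western blot of SF188 lysates after treatment with 108.4 µM compound, sampled at different time points or at different concentrations. 50 µg total protein loaded per lane. Pro-caspase and cleaved (active) caspase bands were detected, with actin as loading control.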

Caspase-8 (Homo sapiens) = Caspase-8 (Homo sapiens) (UniProt Q14790); experiment: Activation of caspase 8 in human SF188 cells at 108.4 uM; assay type: cell-based; settings: SF-188; how it was run: as §3
Caspase-7 (Homo sapiens) = biological target: T2, Caspase-7 (Homo sapiens) (UniProt P55210); experiment: Activation of caspase 7 in human SF188 cells at 108.4 uM; assay type: cell-based; settings: SF-188; how it was run: as §3
T2 sequence (whole entry): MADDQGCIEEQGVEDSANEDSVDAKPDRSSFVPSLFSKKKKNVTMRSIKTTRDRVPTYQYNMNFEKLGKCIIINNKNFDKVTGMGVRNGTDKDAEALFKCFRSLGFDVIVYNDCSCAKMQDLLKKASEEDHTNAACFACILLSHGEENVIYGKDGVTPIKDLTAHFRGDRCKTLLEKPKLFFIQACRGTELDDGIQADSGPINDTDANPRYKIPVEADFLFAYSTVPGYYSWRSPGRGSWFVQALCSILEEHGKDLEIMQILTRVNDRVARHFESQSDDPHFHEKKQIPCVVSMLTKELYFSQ

Caspase-9 (Homo sapiens) = biological target: T3, Caspase-9 (Homo sapiens) (UniProt P55211); experiment: Activation of caspase 9 in human SF188 cells at 108.4 uM; assay type: cell-based; settings: SF-188; how it was run: as §3
T3 sequence (whole entry): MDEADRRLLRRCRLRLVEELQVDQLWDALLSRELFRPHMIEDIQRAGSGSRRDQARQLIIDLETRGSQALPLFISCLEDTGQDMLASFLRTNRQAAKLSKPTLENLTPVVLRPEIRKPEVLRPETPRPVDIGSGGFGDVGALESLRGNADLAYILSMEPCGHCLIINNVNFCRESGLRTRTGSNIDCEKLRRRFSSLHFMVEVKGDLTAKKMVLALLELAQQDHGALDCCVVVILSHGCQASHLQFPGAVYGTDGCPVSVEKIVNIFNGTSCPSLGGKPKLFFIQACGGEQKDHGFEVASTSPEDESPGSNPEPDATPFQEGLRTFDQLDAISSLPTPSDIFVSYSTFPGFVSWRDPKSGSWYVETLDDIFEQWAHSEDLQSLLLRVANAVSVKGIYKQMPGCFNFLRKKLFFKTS

[10] = Cytotoxicity against human SF188 cells at 43.4 uM after 24 hrs by MTT assay; assay type: cell-based; settings: sf-188, 24 h
How it was run: (§4)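 Glioma cells seeded at 2.5 × 10^5/mL 24 h before treatment, then exposed to a range of concentrations for 24 h. Viability was measured by MTT assay, and cell death was read from the 24 h dose-response curve.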

[11] = Cytotoxicity against human U87MG cells at 108.4 uM after 24 hrs by MTT assay; assay type: cell-based; settings: u-87mg atcc; how it was run: as §4
[12] = Cytotoxicity against human SF188 cells at 108.4 uM within 10 hrs by MTT assay; assay type: cell-based; settings: sf-188, 10 h
How it was run: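 Cells seeded at 2.5 × 10^5/mL 24 h beforehand were treated with 108.4 µM. Viability was measured by MTT assay at 1, 4, 6, 8, 10 and 24 h after treatment.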

[13] = Cytotoxicity against human SF188 cells after 24 hrs; assay type: cell-based; settings: SF-188, 24 h; how it was run: as §4
[14] = Cytotoxicity against human U87MG cells after 24 hrs; assay type: cell-based, U-87MG ATCC; settings: U-87 MG; how it was run: as §4
SF-188 [15] = experiment: Induction of apoptosis in human SF188 cells at 108.4 uM within 3 hrs; assay type: functional
How it was run: (§5)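 SF188 or U87MG cells were treated with 108 µM compound and stained by TUNEL (ApopTag). Apoptotic cells were counted as % TUNEL-positive: at 3 h for SF188, at 7 h for U87MG. Untreated cells served as controls.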

U-87 MG [16] = experiment: Induction of apoptosis in human U87MG cells at 108.4 uM within 7 hrs; assay type: functional, U-87MG ATCC; how it was run: as §5
U-87MG ATCC [17] = experiment: Activation of caspases in human U87MG cells; assay type: cell-based
How it was run: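 Western blot of U87MG cells treated with 108.4 µM compound for up to 9 h, probing pro- and cleaved caspases-8 and -3. 50 µg protein per lane. Lysate from treated SF188 cells served as positive control and actin as loading control.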

SF-188 [18] = experiment: Increase in superoxide anion level in human SF188 cells after 2 hrs; assay type: functional, cell-based
How it was run: (§6)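 Superoxide anion was measured by dihydroethidine (HE) fluorescence using flow cytometry in SF188 or U87MG cells 2 h after treatment at several concentrations. Result is reported as the percentage of HE-positive cells.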

U-87 MG [19] = experiment: Increase in superoxide anion level in human U87MG cells after 2 hrs; assay type: functional, cell-based; settings: U-87MG ATCC; how it was run: as §6
SF-188 [20] = experiment: Cell viability in human SF188 cells in presence of tBHQ at 86.8 uM; assay type: functional
SF-188 [21] = experiment: Inhibition of 20S-protopanaxadiol-induced activation of caspases in human SF188 cells; assay type: cell-based
SF-188 [22] = experiment: Inhibition of TNF-alpha-induced apoptosis in human SF188 cells; assay type: functional, cell-based
SF-188 [23] = experiment: Inhibition of cycloheximide-induced apoptosis in human SF188 cells; assay type: functional, cell-based
SF-188 [24] = experiment: Inhibition of 20S-protopanaxadiol-induced apoptosis in human SF188 cells after 8 hrs by MTT assay; assay type: functional; set-up: scale not given: the % may be the effect or the level left; how it was run: as §1

Chain of Caspase-8 (Homo sapiens) (Q14790 217-374 limits assumed): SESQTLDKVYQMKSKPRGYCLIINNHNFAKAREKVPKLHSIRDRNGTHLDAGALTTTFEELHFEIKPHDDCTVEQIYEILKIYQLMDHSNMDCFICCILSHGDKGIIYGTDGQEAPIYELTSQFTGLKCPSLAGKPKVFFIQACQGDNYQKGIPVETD
Chain of Caspase-8 (Homo sapiens) (Q14790 385-479 limits assumed): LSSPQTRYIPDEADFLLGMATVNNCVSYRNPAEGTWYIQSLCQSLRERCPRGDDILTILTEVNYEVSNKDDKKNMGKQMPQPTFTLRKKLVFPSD

With `CC(C)=CCC[C@](C)(O)[C@H]1CC[C@]2(C)[C@@H]1[C@H](O)C[C@@H]1[C@@]3(C)CC[C@H](O)C(C)(C)[C@@H]3CC[C@]12C` the Activity (SF-188 [1]) was 36%, the Activity (SF-188 [2]) was 16.5% and the Activity (SF-188 [3]) was 89.4%. For the same molecule, the Activity (SF-188 [4]) was “Active”, the Activity (U-87 MG [5]) was “Active” and the Activity (U-87MG ATCC [6]) was “Dose-dependent effect”. The Activity (SF-188 [7]) was “inactive”, the Activity (SF-188 [8]) was “Active” and the Activity (U-87 MG [9]) was “Active”. For the same molecule, the Activity (Caspase-3 (Homo sapiens)) was “Active”, the Activity (Caspase-8 (Homo sapiens)) was “Active” and the Activity (Caspase-7 (Homo sapiens)) was “Active”. For the same molecule, the Activity (Caspase-9 (Homo sapiens)) was “Active”, the Activity [10] was 100% and the Activity [11] was 90%. It also gave an Activity [12] of 90%, an IC50 [13] of 24 µM and an IC50 [14] of 38 µM. For the same molecule, the Activity (SF-188 [15]) was 42.67%, the Activity (U-87 MG [16]) was 51.01% and the Activity (U-87MG ATCC [17]) was “inactive”. The Activity (SF-188 [18]) was “Active”, the Activity (U-87 MG [19]) was “Active” and the Activity (SF-188 [20]) was 30.46%.
For `CC(C)[C@H](NC(=O)OCc1ccccc1)C(=O)N[C@@H](C)C(=O)N[C@@H](CC(=O)O)C(=O)CF` (Cbz-Val-Ala-Asp-CH2F), the Activity (SF-188 [21]) was “Active”, the Activity (SF-188 [22]) was “Active” and the Activity (SF-188 [23]) was “Active”. For the same molecule, the Activity (SF-188 [24]) was 44.72%.
